Source: PubChem
Hits are enriched below; roughly 2.3% of the tested compounds scored in any of these assays.
TRPC4 PAM: TRPC4 (mouse) allosteric potentiation | HEK293 TRPC4beta/mu-opioid, DAMGO EC20, Fluo-4 Ca2+ flux; hits give high values | B-score at 10 µM | 310,000 tested, 0.42% active | AID 2227;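 active = B-score of calcium response area above 5 SD of library B-scores, with initial fluorescence ratio within 5 SD of library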;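 also: B-score of integrated fluorescence ratio over time as area under calcium response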
Target sequence (Q9QUQ5 whole entry, looked up): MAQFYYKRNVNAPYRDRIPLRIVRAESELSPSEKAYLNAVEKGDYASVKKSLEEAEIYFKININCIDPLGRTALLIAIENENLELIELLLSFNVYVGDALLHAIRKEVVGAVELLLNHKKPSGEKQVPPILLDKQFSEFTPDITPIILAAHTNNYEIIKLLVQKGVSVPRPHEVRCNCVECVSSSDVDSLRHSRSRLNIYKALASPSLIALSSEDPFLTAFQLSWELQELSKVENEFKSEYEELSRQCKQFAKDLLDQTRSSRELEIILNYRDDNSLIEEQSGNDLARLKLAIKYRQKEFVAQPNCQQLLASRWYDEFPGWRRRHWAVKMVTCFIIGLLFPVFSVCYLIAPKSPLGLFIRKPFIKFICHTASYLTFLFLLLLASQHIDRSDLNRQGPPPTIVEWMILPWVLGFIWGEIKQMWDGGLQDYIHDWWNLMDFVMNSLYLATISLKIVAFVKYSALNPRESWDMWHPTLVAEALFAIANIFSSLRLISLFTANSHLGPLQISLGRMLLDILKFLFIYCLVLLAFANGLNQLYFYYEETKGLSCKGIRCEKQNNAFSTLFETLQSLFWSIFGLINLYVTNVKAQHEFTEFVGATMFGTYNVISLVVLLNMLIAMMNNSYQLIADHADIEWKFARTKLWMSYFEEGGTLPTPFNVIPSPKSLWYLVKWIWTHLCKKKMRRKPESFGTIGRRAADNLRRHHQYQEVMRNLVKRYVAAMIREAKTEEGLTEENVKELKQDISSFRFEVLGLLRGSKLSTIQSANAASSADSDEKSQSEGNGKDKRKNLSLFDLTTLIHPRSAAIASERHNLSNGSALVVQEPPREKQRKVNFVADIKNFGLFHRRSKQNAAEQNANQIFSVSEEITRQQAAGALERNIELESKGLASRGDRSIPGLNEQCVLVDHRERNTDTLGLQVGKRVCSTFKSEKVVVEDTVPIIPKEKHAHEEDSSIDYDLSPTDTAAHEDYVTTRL
TRPC4 inh: blocks the mouse TRPC4 cation channel; Q9QUQ5; HEK293 TRPC4beta/mu-opioid, DAMGO-evoked Fluo4 calcium flux; hits give low values; B-score at 10 µM; 300,000 tested, 0.39% active; AID 2247;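 active = B-score over 3 SD under the library average, no early fluorescence shift, positive overall ratio signal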
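Test system – stable TRPC4beta/mu-opioid receptor HEK293 cells · Probe or stimulus – DAMGO, a submaximal dose followed by a maximal one · Dosing – one concentration per compound · Signal – Fluo4 calcium fluorescence by kinetic imaging, 5 s 1 Hz baseline · Evaluation – per-well B score of integrated baseline-normalized Fluo4 ratio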
TRPC6 activator: mouse TRPC6 channel activation; Q61143; HEK293-TRPC6 membrane potential dye fluorescence; hits give high values; B-score at 10 µM; 310,000 tested, 0.13% active;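 active = B-score of the integrated fluorescence ratio above library mean plus 3 SD, and starting fluorescence ratio within library mean plus 5 SD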;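 also: higher score means more depolarization so channel activation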
TRPC6 inh: mouse TRPC6 channel inhibition; Q61143; B-score at 10 µM; HEK293-TRPC6, membrane potential dye, ACh-evoked depolarization; hits give low values; 310,000 tested, 1.1% active;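 active = B-score under library mean minus 3 SD, initial fluorescence not abnormally high, positive integrated signal ratio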;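 also: B-score derived from integrated fluorescence ratio over the kinetic read; more negative B-score means stronger inhibition of depolarization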
TRPC4 act: opens the mouse TRPC4 cation channel; Q9QUQ5; HEK293 TRPC4beta/mu-opioid, Fluo4 calcium fluorescence; hits give high values; B-score at 10 µM; 310,000 tested, 0.49% active; AID 2237;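 active = B-score above 5 SD of library B-scores, and initial fluorescence ratio not above library mean plus 5 SD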;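 also: positive B-score marks a calcium rise read as TRPC4 activation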
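Test system: HEK293 cells stably co-expressing mouse TRPC4beta and mu-opioid receptor | Schedule: Fluo4 dye loading 45 min at room temperature, 110 s recording | Measured by: Kinetic Fluo4 calcium fluorescence, 5 s baseline at 1 Hz | Evaluation: B score of integrated ratio | Controls: Buffer (low) and maximal DAMGO (high)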
* = called active by the depositor; i = inactive; . = not tested or not shown.

SMILES	TRPC4 PAM	TRPC4 inh	TRPC6 activator	TRPC6 inh	TRPC4 act
CC1=C(C(=O)NCCN2CCN(C)CC2)C2(CCC(C)CC2)OC1=O (centres undefined)	22*	i	i	i	i
CC1(C)c2[nH]c3ccccc3c2C[C@@H]2C(=O)N(Cc3ccccc3)C(=O)N21	i	i	i	i	i
CC12CCCCN1CCCc1c2[nH]c2ccccc12 (centres undefined)	i	i	i	i	91*
CSc1ccccc1C(=O)N1CCCCC1	i	i	i	i	i
CC(=O)N1[C@H](C)C=C[C@]1(Cc1ccccc1)C(=O)NCCN1CCOCC1	i	i	i	i	i
Cc1ccccc1C(=O)OCc1cnc(Cl)s1	i	i	i	i	i
CC(Nc1nc(N2CCNCC2)nc2ccccc12)c1ccccc1 (centres undefined)	i	i	i	i	103*
CN(C)CCSc1nnc2sc3ccccc3n12	11*	i	i	i	i
NS(=O)(=O)c1ccc(CCNC(=O)COC(=O)Cc2c(F)cccc2Cl)cc1	i	i	i	i	i
CCOC(=O)N1CCC(N2Cc3cccc(C(=O)NCc4ccc5c(c4)OCO5)c3C2=O)CC1	i	i	i	i	i
COc1cc(CN2CCNC(=O)C2CC(=O)NC2CCCC2)cc(OC)c1 (centres undefined)	i	i	i	i	i
NC(=O)Cn1nnc(-c2ccccc2NC(=O)c2cnccn2)n1	i	i	i	i	i
Cc1ccccc1C(=O)NC1CC(C)(C)NC(C)(C)C1	i	i	i	i	i
Cc1nc(S/C(=C/c2ccc(-c3cc(Cl)ccc3C)o2)C(=O)O)n[nH]1	i	-6*	i	i	i
CC(=O)OCC1O[C@@H](O[C@@H]2C[C@H]3C(C)(C)[C@H](OC(C)=O)CC[C@]3(C)[C@H]3CC[C@]45C[C@]4(CC[C@H]5[C@@H](C)C[C@@H](O)[C@H](O)C(C)(C)O)[C@@]32C)[C@H](O)[C@@H](O)[C@@H]1O (some centres undefined)	i	i	i	i	110*
COc1ccc(CN(CCN(C)C)c2ccccn2)cc1	i	i	i	i	i
Cc1ccc(NC(=S)Nc2ccc(Cl)c(Cl)c2)c(OC(F)F)c1	i	i	i	i	i
NCCc1nnc(SCc2c(Cl)cccc2Cl)o1	i	i	i	i	i
Cc1cccc(N2CCN(C(=O)C3(S(=O)(=O)c4ccc(Cl)cc4)CC3)CC2)c1C	19*	i	i	i	i
CCN1C(=O)[C@@H]2[C@H](C1=O)[C@@H]1C(=O)Nc3ccccc3C(=O)N1[C@@H]2c1cccc(Cl)c1	i	i	i	i	i
CCOC(=O)CSc1nc2c(sc(=S)n2-c2ccccc2OC)c(=O)n1-c1ccccc1OC	i	i	i	i	i
CCCc1noc2c1/C(=N\O)CC(CC(C)SCC)C2 (centres undefined)	i	-6*	i	i	i
CCOC(=O)CSc1nc2cc(S(=O)(=O)N3CCOCC3)ccc2n1CC	i	i	i	i	i
C/C=C(/C)C(=O)O[C@@H]1c2cc(OC)c(OC)c(OC)c2-c2c(cc3c(c2OC)OCO3)C[C@H](C)[C@]1(C)O	16*	.	i	i	i
O=C(c1cccs1)N1CCN(c2ncc(Br)cn2)CC1	i	i	i	i	175*
SMILES	TRPC4 PAM	TRPC4 inh	TRPC6 activator	TRPC6 inh	TRPC4 act
CCOC(=O)CN1C(=O)N(CC(=O)OCC)C(c2ccccc2)(c2ccccc2)C1=O	i	i	i	i	i
COc1ccccc1C(=O)NNC(=S)NC(=O)c1cc(OC)c(OC)c(OC)c1	i	i	i	i	62*
CCOc1ccccc1O[C@H](c1ccccc1)[C@H]1CNCCO1	i	i	i	i	161*
CCOC(=O)N1CCN(C(=O)/C=C/c2ccc(C(C)(C)C)cc2)CC1	i	i	i	i	i
CN(C)S(=O)(=O)c1cccc(COC(=O)c2ccc(Cl)cc2O)c1	17*	i	i	i	i
O=C(Nc1ccccc1Oc1cccnc1)C1CCCN(C/C=C/c2ccc(F)cc2)C1 (centres undefined)	i	i	i	i	i
CC(C(=O)Nc1ccccc1Br)N1c2cccc3cccc(c23)S1(=O)=O (centres undefined)	i	i	i	i	i
O=c1c(Cc2ccccc2)c(O)ccn1CCc1cnc[nH]1	i	i	i	i	129*
c1ccc2c(Nc3ccc4c(c3)OCCO4)c3c(nc2c1)CCCC3	i	i	i	i	i
COc1ccc(OC)c(-n2c(CNC3CCN(Cc4ccccc4)CC3)nc3ccccc3c2=O)c1	i	i	i	i	73*
CCOC(=O)c1c(NC(=O)C2CC(Cl)=CCC2C(=O)O)sc2c1CCCCC2 (centres undefined)	i	-6*	i	i	i
O=C1OCCN/C1=C\C(=O)c1ccccc1	14*	i	i	i	i
COCCSc1nnc(NC(=O)COc2ccc3c(c2)OCO3)s1	i	i	i	i	i
COc1cccc(NC(=O)Cc2nnc(SCC(=O)NC3CCCC3)n2C)c1	i	i	i	i	i
C=CCS(=O)(=O)N1CCCC(N2CCN(c3ccccc3OC)CC2)C1 (centres undefined)	i	i	i	i	i
OC(COc1ccc2ccccc2c1Br)Cn1ccnc1 (centres undefined)	i	i	i	i	i
CCC1(c2ccc(F)cc2)NC(=O)N(CC(=O)Nc2cccnc2Cl)C1=O (centres undefined)	i	i	i	i	i
Cc1ccc(NC(=O)C2CC(=O)n3ncnc3N2)cc1C (centres undefined)	i	i	i	i	i
COc1cc(/C=C2/CCCC(C(=O)C(F)(F)F)=C2O)ccc1O	i	i	i	i	i
COc1ccc(C[C@H]2CN3C(=NC[C@@H]3Cc3ccccc3)N2CCNC(=O)CCC2CCCCC2)cc1	i	i	i	i	60*
CN(C)C(CNC(=O)C1CCN(S(=O)(=O)c2cccc(C(F)(F)F)c2)CC1)c1ccccc1 (centres undefined)	i	-8*	i	i	48*
CCCc1ncc(CN2CCC(C(=O)Nc3cccc(-c4cscn4)c3)CC2)cn1	i	i	i	i	i
